The RNAGym collection of RNA variant scans (doi:10.1126/science.aae0568)
This sample holds only a part of the variants without activity.

B1: tRNA (parent)
chain: GUUCCGUUGGCGUAAUGGUAACGCGUCUCCCUCCUAAGGAGAAGACUGCGGGUUCGAGUCCCGUACGGAACG

Variants of: B1
Assay: yeast fitness relative to wild type (ratio to wild type); higher = fitter; tRNA-Arg(CCU), competitive growth, 37 C, YPD
Summary of the method: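 Gene amplicons from the start population and from each of six end populations were read by 100-nucleotide paired-end sequencing. Those end populations came from pooled Saccharomyces cerevisiae strains carrying tRNA-Arg(CCU) gene variants at the native locus, competed in YPD at 37°C for 24 hours. Fitness relative to wild type was worked out from changes in genotype frequencies. Genotypes needed ≥ 100 starting reads, and estimates < 0.5 were set to 0.5.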

Variant	yeast fitness
A14G A69G	0.821
A14G A69U	0.921
A14G A57G G68C	0.616
A14G G18C C29G U54C	≤ 0.5
A14G C29G A37G C46U C66G	≤ 0.5
A14G G18A U26A G50A	≤ 0.5
A14G G23C C29G G63C C66G	≤ 0.5
A14C C30U G58A	≤ 0.5
A14G C22G U35A	0.61
A14G G18A	0.63
A14G G17A A57C	≤ 0.5
A14C G18C G56A	≤ 0.5
A14C U28A U53G	0.57
A14G C30U C46A G50A	≤ 0.5
A14C U16C C61U	≤ 0.5
A14G C30U C46A	0.763
A14G C24U C30U C60A	≤ 0.5
A14G G39A G44C C61A G63C	≤ 0.5
A14G G39C G51A	≤ 0.5
A14G G23A C60A	≤ 0.5
A14G A20U C29G C33U	0.543
A14C G18A C22G A57U C61G	≤ 0.5
A14G C24G	0.597
A14G A15U U32G C34G U47C G63C	≤ 0.5

Variant	yeast fitness
A14G C34G A43C C62U	≤ 0.5
A14C U16C G44A U54C C61U A69C	≤ 0.5
A14G A15C U26A G48C C49U U59C	≤ 0.5
A14C C49U U64A	0.556
A14G C30A C34A A43C	≤ 0.5
A14G A21G C33U A43C	≤ 0.5
A14G G51A	0.657
A14G C31G A37U A57C A69U	≤ 0.5
A14G A40U A65C	0.533
A14G C22G C30G G68A	≤ 0.5
A14G G25A C30A A70C	≤ 0.5
A14C C34G A43U G48A	≤ 0.5
A14G C31U A42G C62U A69C	≤ 0.5
A14C G51C U59G	≤ 0.5
A14C G25C G48A	0.608
A14G C62G	0.688
A14G G52C C66G	0.619
A14C C30A C31G	≤ 0.5
A14C C30U	0.622
A14C C30G	0.508
A14C C30A	0.576
A14G A40G C46U	0.57
A14C U64C	0.935
A14C U19A U59C A69G	0.652

Variant	yeast fitness
A14C U54A U59C C61G	≤ 0.5
A14G C46U G50C C55U A57U C62G A70U	0.54
A14G C30A C34G	0.508
A14G A21C A65C	0.539
A14G G39A A43U	0.643
A14G C29G C31U	0.6
A14C G44A C46A G52A C66U	≤ 0.5
A14G C30A C34A A43C A65C A70C	≤ 0.5
A14G G51A U54C	≤ 0.5
A14G A21U C62G	≤ 0.5
A14G A21U C30A A36U C60U A69C	≤ 0.5
A14C C31U A36U	0.631
A14G C29G	0.564
A14C C29U A36G A45U A70U	≤ 0.5
A14G G18C C31A	≤ 0.5
A14G C24G G52A	≤ 0.5
A14C G18A C22G C49A U59C A69G	≤ 0.5
A14G C34G C60G A70C	≤ 0.5
A14C G44C A70C	0.56
A14G C22G A70U	0.774
A14G A42C C62A	≤ 0.5
A14G G41A A69C	≤ 0.5
A14G C24U C49U	0.675
A14G A42U A45C U59A	≤ 0.5

Variant	yeast fitness
A14G A15G U54C	0.569
A14G C29G C46U A57G C61U	≤ 0.5
A14C G25A C33G A36U A45G G52C	≤ 0.5
A14C U19C C34U G39C G51C	≤ 0.5
A14G A42G G51C	≤ 0.5
A14G C34A C62G G68C	0.763
A14C G25A A37U A42G	≤ 0.5
A14C C33G A42C G48A C60U	≤ 0.5
A14C C31U	0.706
A14G A36U C46G C62A A69C	≤ 0.5
A14G C27U C46A	0.673
A14C C46A	0.641
A14C C46U	0.915
A14G G18A U26A U32C	≤ 0.5
A14G C34U	0.62
A14G C24U A57G	0.639
A14G C24G G50A C55G	≤ 0.5
A14G C27G A65U G68U	≤ 0.5
A14G C24U G52A C60U	≤ 0.5
A14G C24G G44C G58C G68U	≤ 0.5
A14G G41C	0.917
A14G A21C C30G	≤ 0.5
A14G A15U G50U U64G	0.542
A14G C34G A45U	≤ 0.5

Variant	yeast fitness
A14G C22G U35G A40C A70G	≤ 0.5
A14C G18C	0.542
A14C C33U	0.64
A14C G18A A42G C46A	≤ 0.5
A14C G25C U47A G63C	0.678
A14G G17C C22G	≤ 0.5
A14G G18C C30U C34U C61G	≤ 0.5
A14C U16A U26C C66U A69C	≤ 0.5
A14G C24G C31U C55G G63C	≤ 0.5
A14G G38A A40C G50A U54A	0.523
A14G A21C U35A A43G	≤ 0.5
A14G C27A A45U G67C	0.521
A14G C34G G63C G67C	≤ 0.5
A14G A21C A36C A43U	≤ 0.5
A14G A43C G52C	≤ 0.5
A14C U53C	0.713
A14G C30U A45U	0.675
A14C U16C G51C G58A C60A	≤ 0.5
A14G A15C G51C C61G	≤ 0.5
A14G A40U C55A G68U	≤ 0.5
A14G C24G C31U C55A C61A	≤ 0.5
A14G C31A C34G A43C	≤ 0.5
A14G A15U G25C C49U	0.619
A14G C34G A43C C62A C66A	≤ 0.5

Variant	yeast fitness
A14G C29G C33U	0.55
A14C U16A C66U	≤ 0.5
A14C C31U A36U C55G	≤ 0.5
A14G C34U G52A C66U A70U	≤ 0.5
A14G G17C G39A A69C	≤ 0.5
A14G A42G C46G A57G	≤ 0.5
A14G G23C C55U C61U A65U	0.558
A14C G23A C29U U35C G48A	≤ 0.5
A14G C27G	0.562
A14C U32G U47C C55G	≤ 0.5
A14C C34U G39C	0.625
A14C C60G C66U G68A	≤ 0.5
A14G C29G A36U C46G	≤ 0.5
A14G C22G U64A	≤ 0.5
A14G A57U A65U	≤ 0.5
A14C G48C	0.658
A14C C30G A37G A45G U59C G67C	≤ 0.5
A14G C24G C31U G68A	≤ 0.5
A14G A43C A45G G50A	≤ 0.5
A14G C31G A43U C46G A70U	≤ 0.5
A14G G17A G23A U28G	≤ 0.5
A14G G25A C30A A57U	0.607
A14C G25A C29G C46G C61A	0.569
A14C U28A U59G A65U	≤ 0.5

Variant	yeast fitness
A14G G23A A36G C66U	≤ 0.5
A14C U28G	0.625
A14C U28C	0.606
A14C G18A G67U	≤ 0.5
A14G C29G A42C	≤ 0.5
A14G C61U	0.934
A14C C30U G41C A69U	≤ 0.5
A14G A15C C46A U64G A65U	≤ 0.5
A14G C24G C31U C66G	≤ 0.5
A14G A21C C30G A57U	≤ 0.5
A14G A21C C30G A57G	≤ 0.5
A14G C22U C29A	≤ 0.5
A14G G51A A57C	0.742
A14G A36C	0.561
A14G A36U	0.658
A14C C49U	0.715
A14G C27U C49A U53A C61U	≤ 0.5
A14G A37C A65G	0.659
A14C U16C C62U A65U	≤ 0.5
A14C G17A G68A	0.522
A14C U19G U32A G52C	≤ 0.5
A14C G25C G52A C66U	≤ 0.5
A14G G23A A70C	≤ 0.5
